Assay results published in ChEMBL document CHEMBL1127493, “Glycylcyclines. 1. A new generation of potent antibacterial agents through modification of 9-aminotetracyclines” (1994).
≈ marks a conversion by molar mass, not a printed value.

What was measured:
Type in all cases: functional
[1] = test system: Escherichia coli; test: In vitro minimum inhibitory concentration against Escherichia coli PRP-1 (tet A efflux).
Procedure, shortened: (§1)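 Agar dilution on Mueller–Hinton II agar; inoculum (1-5) × 10^5 CFU/mL; antibiotic concentrations 32–0.004 µg/mL; plates incubated 18 h at 35 °C in forced-air incubator. MIC taken as lowest concentration inhibiting growth of the test organism (tetracycline-sensitive and tetracycline-resistant strains).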

[2] = test system: Enterococcus faecalis; test: In vitro minimum inhibitory concentration against Enterococcus faecalis ATCC 29212.; procedure, shortened: as §1
[3] = test system: Escherichia coli; test: In vitro minimum inhibitory concentration against Escherichia coli UBMS 90-5 (sensitive).; procedure, shortened: as §1
[4] = test system: Escherichia coli; test: In vitro minimum inhibitory concentration against Escherichia coli J3272 (tet C efflux).; procedure, shortened: as §1
[5] = test system: Staphylococcus aureus; test: In vitro minimum inhibitory concentration against Staphylococcus aureus UBMS 90-3 (sensitive).; procedure, shortened: as §1
[6] = test system: Staphylococcus aureus; test: In vitro minimum inhibitory concentration against Staphylococcus aureus UBMS 90-1 (tet M ribosomal protection).; procedure, shortened: as §1
[7] = test system: Escherichia coli; test: In vitro minimum inhibitory concentration against Escherichia coli UBMS 90-4 (tet M ribosomal protection).; procedure, shortened: as §1
[8] = test system: Staphylococcus aureus; test: In vitro minimum inhibitory concentration against Staphylococcus aureus smith (sensitive).; procedure, shortened: as §1
[9] = test system: Staphylococcus aureus; test: In vitro minimum inhibitory concentration against Staphylococcus aureus UBMS 88-7 (tet K efflux).; procedure, shortened: as §1
[10] = test system: Escherichia coli; test: In vitro minimum inhibitory concentration against Escherichia coli UBMS 88-1 (tet B efflux).; procedure, shortened: as §1
[11] = test system: Escherichia coli; test: In vitro minimum inhibitory concentration against Escherichia coli J3272 (tet D efflux).; procedure, shortened: as §1

| SMILES | MIC [1] [µg/mL] | MIC [2] [µg/mL] | MIC [3] [µg/mL] | MIC [4] [µg/mL] | MIC [5] [µg/mL] | MIC [6] [µg/mL] | MIC [7] [µg/mL] | MIC [8] [µg/mL] | MIC [9] [µg/mL] | MIC [10] [µg/mL] | MIC [11] [µg/mL] |
| --- | --- | --- | --- | --- | --- | --- | --- | --- | --- | --- | --- |
| CCN(CC)c1cc(NC(C)=O)c(O)c2c1CC1CC3[C@H](N(C)C)C(=O)C(C(N)=O)=C(O)[C@@]3(O)C(=O)C1=C2O (stereo partly drawn) | > 32 | 0.25 (≈ 0.461 µM) | 32 (≈ 59 µM) | > 32 | 0.12 (≈ 0.221 µM) | 2 (≈ 3.69 µM) | 32 (≈ 59 µM) | 0.12 (≈ 0.221 µM) | 2 (≈ 3.69 µM) | 32 (≈ 59 µM) |  |
| CC(=O)Nc1ccc2c(c1O)C(O)=C1C(=O)[C@]3(O)C(O)=C(C(N)=O)C(=O)[C@@H](N(C)C)C3CC1C2.O=S(=O)(O)O (stereo partly drawn) | > 32 | 0.25 | 8 | > 32 | 0.12 | 2 | 8 | 0.12 | 32 | > 32 | 0.5 |
| CN(C)c1cc(NC(=O)CN)c(O)c2c1CC1CC3[C@H](N(C)C)C(=O)C(C(N)=O)=C(O)[C@@]3(O)C(=O)C1=C2O.O=C(O)C(F)(F)F (stereo partly drawn) | 32 | 0.25 | 2 | 32 | 0.5 | 2 | 1 | 1 | > 32 | 2 | 2 |
| CN(C)[C@@H]1C(=O)C(C(N)=O)=C(O)[C@@]2(O)C(=O)C3=C(O)c4c(ccc(N)c4O)CC3CC12.O=S(=O)(O)O (stereo partly drawn) | 32 | 0.5 | 1 | > 32 | < 0.015 | 8 | 16 | 0.03 | 4 | > 32 |  |
| CC(=O)Nc1cc(N(C)C)c2c(c1O)C(O)=C1C(=O)[C@]3(O)C(O)=C(C(N)=O)C(=O)[C@@H](N(C)C)C3CC1C2 (stereo partly drawn) | > 32 | 0.25 (≈ 0.486 µM) | 8 (≈ 15.5 µM) | > 32 | 0.25 (≈ 0.486 µM) | 1 (≈ 1.94 µM) | 4 (≈ 7.77 µM) | 0.25 (≈ 0.486 µM) | 8 (≈ 15.5 µM) | > 32 |  |
| CC(=O)Nc1cc(I)c2c(c1O)C(O)=C1C(=O)[C@]3(O)C(O)=C(C(N)=O)C(=O)[C@@H](N(C)C)C3CC1C2.O=S(=O)(O)O (stereo partly drawn) | > 128 | 0.25 | 16 | > 128 | 0.12 | 1 | > 128 | 0.12 | 16 | > 128 |  |
| CN(C)CC(=O)Nc1cc(I)c2c(c1O)C(=O)C1=C(O)[C@]3(O)C(O)=C(C(N)=O)C(=O)[C@@H](N(C)C)C3CC1C2.Cl (stereo partly drawn) | 8 | 0.06 | 2 | 4 | 0.12 | 0.5 | 1 | 0.25 | 4 | 1 | 0.5 |
| CCN(CC)c1cc(N)c(O)c2c1CC1CC3[C@H](N(C)C)C(=O)C(C(N)=O)=C(O)[C@@]3(O)C(=O)C1=C2O.Cl (stereo partly drawn) | 2 | 0.12 | 1 | 4 | 0.03 | 2 | 32 | 0.03 | 0.06 | 2 |  |
| CN(C)[C@@H]1C(=O)C(C(N)=O)=C(O)[C@@]2(O)C(=O)C3=C(O)c4c(ccc(NC=O)c4O)CC3CC12.O=S(=O)(O)O (stereo partly drawn) | > 32 | 0.06 | 0.25 | > 32 | < 0.015 | 1 | 1 | 0.03 | > 32 | 32 |  |
| CN(C)CC(=O)Nc1cc(N(C)C)c2c(c1O)C(=O)C1=C(O)[C@]3(O)C(O)=C(C(N)=O)C(=O)[C@@H](N(C)C)C3CC1C2.Cl (stereo partly drawn) | 2 | 0.06 | 0.25 | 1 | 0.06 | 0.25 | 0.25 | 0.12 | 2 | 0.25 | 0.12 |
| CCN(CC)c1cc(NC(=O)CN(C)C)c(O)c2c1CC1CC3[C@H](N(C)C)C(=O)C(C(N)=O)=C(O)[C@@]3(O)C(=O)C1=C2O.Cl (stereo partly drawn) | 4 | 0.25 | 1 | 4 | 0.5 | 0.5 | 1 | 0.5 | 1 | 1 | 0.5 |
| CN(C)[C@@H]1C(=O)C(C(N)=O)=C(O)[C@@]2(O)C(=O)C3=C(O)c4c(O)c(N)cc(I)c4CC3CC12.O=S(=O)(O)O (stereo partly drawn) | > 32 | 0.12 | 4 | > 32 | 0.03 | 0.5 | > 32 | < 0.015 | 0.5 | > 32 |  |
| CN(C)c1cc(NC=O)c(O)c2c1CC1CC3[C@H](N(C)C)C(=O)C(C(N)=O)=C(O)[C@@]3(O)C(=O)C1=C2O (stereo partly drawn) | 16 (≈ 32 µM) | 0.03 (≈ 0.0599 µM) | 0.25 (≈ 0.499 µM) | > 32 | 0.03 (≈ 0.0599 µM) | 0.06 (≈ 0.12 µM) | 1 (≈ 2 µM) | 0.03 (≈ 0.0599 µM) | 4 (≈ 7.99 µM) | > 32 | 8 (≈ 16 µM) |
| CN(C)c1cc(N)c(O)c2c1CC1CC3[C@H](N(C)C)C(=O)C(C(N)=O)=C(O)[C@@]3(O)C(=O)C1=C2O.Cl (stereo partly drawn) | 4 | 0.25 | 0.5 | 16 | 0.06 | 0.5 | 8 | 0.06 | 0.25 | 32 | 8 |
| CN(C)CC(=O)Nc1ccc2c(c1O)C(=O)C1=C(O)[C@]3(O)C(O)=C(C(N)=O)C(=O)[C@@H](N(C)C)C3CC1C2.Cl (stereo partly drawn) | 1 | 0.03 | 0.12 | 0.5 | 0.06 | 0.12 | 0.12 | 0.12 | 1 | 0.25 | 0.12 |
| CCN(CC)c1cc(NC=O)c(O)c2c1CC1CC3[C@H](N(C)C)C(=O)C(C(N)=O)=C(O)[C@@]3(O)C(=O)C1=C2O (stereo partly drawn) | 32 (≈ 60.5 µM) | 0.06 (≈ 0.114 µM) | 0.5 (≈ 0.946 µM) | 32 (≈ 60.5 µM) | 0.03 (≈ 0.0568 µM) | 0.5 (≈ 0.946 µM) | 8 (≈ 15.1 µM) | 0.03 (≈ 0.0568 µM) | 0.25 (≈ 0.473 µM) | 16 (≈ 30.3 µM) |  |
| CN(C)[C@@H]1C(=O)C(C(N)=O)=C(O)[C@@]2(O)C(=O)C3=C(O)c4c(O)c(NC=O)cc(I)c4CC3CC12.O=S(=O)(O)O (stereo partly drawn) | > 32 | 0.25 | 0.5 | > 32 | 0.03 | 4 | 32 | 0.03 | 16 | > 32 |  |
| CN(C)c1ccc(O)c2c1C[C@H]1C[C@H]3[C@H](N(C)C)C(O)=C(C(N)=O)C(=O)[C@@]3(O)C(O)=C1C2=O [MINOCYCLINE] | 4 (≈ 8.74 µM) |  | 1 (≈ 2.19 µM) | 4 (≈ 8.74 µM) | 0.12 (≈ 0.262 µM) | 4 (≈ 8.74 µM) | > 32 | 0.12 (≈ 0.262 µM) | 0.25 (≈ 0.546 µM) | 16 (≈ 35 µM) | 8 (≈ 17.5 µM) |
| CN(C)[C@@H]1C(O)=C(C(N)=O)C(=O)[C@@]2(O)C(O)=C3C(=O)c4c(O)cccc4[C@@](C)(O)[C@H]3C[C@@H]12 [TETRACYCLINE] | 32 (≈ 72 µM) |  | 1 (≈ 2.25 µM) | > 32 | 0.25 (≈ 0.563 µM) | > 32 | > 32 | 0.25 (≈ 0.563 µM) | > 32 | > 32 | 32 (≈ 72 µM) |
